HIV Env fusion: inhibitors of HIV Env-mediated cell fusion. HeLa-JRFL Env/CEM21 cell fusion, luciferase. AID 651610. 360,000 compounds, 1.1% hits. inhibition, % at 12.3 µM;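 active = mean replicate inhibition score of at least 50 and every replicate individually at or above 50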;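 note: 0% = plate neutral controls and 100% = maraviroc near 300 nM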
FGF22 binding: binders of recombinant human FGF22 by thermal shift; SYPRO orange fluorescence; percent of sucrose octasulfate shift, DMSO zero; activity (Tm shift, normalised), % at 9.99 µM; 340,000 compounds, 1.5% hits;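 active = mean Tm shift, scaled 0 neutral to 100 positive control, at about 1.3% or above, every replicate too, limit read from the data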
Target sequence (Q9HCT0 whole entry, looked up): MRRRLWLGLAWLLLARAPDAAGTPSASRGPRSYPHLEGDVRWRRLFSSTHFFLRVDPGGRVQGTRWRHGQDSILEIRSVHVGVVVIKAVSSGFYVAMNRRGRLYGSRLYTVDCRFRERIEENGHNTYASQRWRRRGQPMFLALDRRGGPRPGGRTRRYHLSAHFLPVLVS
EWS-Fli inh: EWS/Fli transcriptional activity inhibition; A673 NR0B1-luciferase reporter, viability-normalised; inhibition, % at 12.6 µM; 350,000 compounds, 0.67% hits; AID 651661;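 active = mean inhibition of at least 50% after viability correction, with every replicate also passing that limit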;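 note: firefly luciferase signal divided by Alamar Blue viability fluorescence both relative to DMSO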
PGC1a acetyl inh: PGC1a acetylation modulation, inhibitor mode | U2OS PGC1a acetylation, AlphaScreen anti-acetyl-lysine; with virally co-expressed GCN5 acetyltransferase | inhibition, % at 15.6 µM | 350,000 compounds, 0.17% hits | AID 651687;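 active = every replicate shows inhibition of at least 40%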;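 note: 0% = neutral control wells and 100% = positive control wells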
FN deposit inh: fibronectin deposition inhibition. 350,000 compounds, 0.086% hits. AID 743247. inhibition, % at 12.6 µM. AH1F fibroblasts, Alexa488-fibronectin deposition fluorescence, overnight;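 active = mean inhibition across replicates of 30% or more, regardless of how many single replicates reach that level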;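 note: positive control wells lacked labelled fibronectin entirely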
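Material: AH1F fibroblast monolayer depositing Alexa488-labelled fibronectin into matrix | Input: 10000 AH1F cells/well | Medium: DMEM plus 2% serum, read in PBS | Reagent: Alexa488-fibronectin, 24 nM final in well | Compound dosing: One dose per compound, pinned | Schedule: 1 h adhesion, overnight exposure | Measured by: Fluorescence at 485 nm excitation, 525 nm emission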
PAX8 reporter: lowers PAX8-driven luciferase in RMG-I cells; RMG-I TPO-luciferase reporter, SteadyGlo, 24 h; inhibition, % at 12.6 µM; 360,000 compounds, 1.2% hits; AID 652154;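 active = mean replicate inhibition at least 60% with every replicate also reaching 60%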;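 note: luciferase light reporting Pax8 driven TPO promoter activity; plate controls were median of neutral control wells for no effect and mitoxantrone controls for full effect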
* hit, by the source's call; ? = inconclusive; . = no result given; [ ] = another dose, or the depositor's remark. The list is not random: actives were taken first. Their share in the collection is about 3.1%.

SMILES	HIV Env fusion	FGF22 binding	EWS-Fli inh	PGC1a acetyl inh	FN deposit inh	PAX8 reporter
c1ccc(Cc2cnc(N3CCN(Cc4csc5ccccc45)CC3)nc2)cc1	77.0*	-0.2	5.0	.	12.8	30.5
Cc1ccc(C)c(S(=O)(=O)N2CCCCC2CCNC(=O)C(=O)NCc2ccncc2)c1 (centres undefined)	-115.0	0.0	16.3	2.9	-2.8	69.1*
CC/C(=C/c1ccccc1)c1cccc2[nH]c3c(OC)cccc3c12	58.1*	0.2	1.7	.	0.1	-2.8
COc1ccc(S(=O)(=O)Nc2cccc3c2O[C@@H](CN(C)S(=O)(=O)c2ccc(OC)cc2)[C@H](C)CN([C@@H](C)CO)C3=O)cc1	18.1[16.7 µM]	-0.2	-3.8	-4.2	.	13.1
O=C(OCc1cn([C@@H]2C[C@H](c3ccccc3)N(Cc3cccs3)C[C@H]2O)nn1)c1ccccc1	-484.6	43.6*	-4.4	.	1.6	-7.8
CN1C(=O)c2cc(NC(=O)C3CCCCC3)ccc2OC[C@H]2O[C@H](CC(=O)NC3CCCC3)CC[C@H]21	-6.8[16.7 µM]	0.0	3.0	3.6	16.3	15.9
C[C@@H]1CN([C@@H](C)CO)C(=O)Cc2cc(NS(C)(=O)=O)ccc2O[C@H]1CN(C)Cc1ccc(C(=O)O)cc1	-28.8[16.7 µM]	0.4	3.7	4.0	.	-22.5
O=C(Nc1ccccc1)c1ccc(Nc2c([N+](=O)[O-])cc([N+](=O)[O-])c3ccccc23)cc1	36.9	.	.	.	-0.6	17.7
Cc1ccc(S(=O)(=O)N[C@H]2CC[C@@H](CC(=O)NCc3ccncn3)O[C@H]2CO)cc1	-3.5[16.7 µM]	0.2	6.5	10.1	1.0	10.4
COc1ccc(S(=O)(=O)Nc2ccc3c(c2)C(=O)N([C@@H](C)CO)C[C@H](C)[C@@H](CN(C)C(=O)Nc2ccc(C(F)(F)F)cc2)OCCCC[C@H](C)O3)cc1	24.4[16.7 µM]	0.1	9.5	9.2	-7.8	64.5*
NC(=O)Nc1ccc(C(=O)OCC(=O)c2c[nH]c3ccccc23)cc1	-2.2	44.0*	-27.8	0.2	7.4	-41.1
CN(C)CC(=O)N1[C@H](CO)[C@H](c2ccccc2-c2ccc(C(=O)N(C)C)cc2)[C@@H]1C#N	.	.	0.3	.	-8.5	.
CCOC(=O)c1ccc2nc(NC(C)=O)sc2c1	-78.2	42.9*	-93.8	-6.0	-2.9	-137.4
CN(C)/C=C/C(=O)c1ccc(Br)s1	19.5	43.3*	-29.2	8.2	-1.6	-29.3
NC(=O)c1ccccc1NC(=O)CN1CCCCCC1	1.0	0.5	.	.	-4.3	5.5
CS(=O)(=O)Nc1cccc(-c2cc(NC=O)c3ncc(-c4ccc(F)cc4)n3c2)c1	-0.5	-0.3	2.6	-7.8	2.9	80.7*
COc1ccc2c(c1)N(C)/C(=C/c1cccc[n+]1C)S2	22.1	-0.3	37.7	.	-18.6	48.8
COc1ccc(S(=O)(=O)N(C)C[C@@H]2Oc3ccc(NS(C)(=O)=O)cc3CC(=O)N([C@@H](C)CO)C[C@H]2C)cc1	6.2[16.7 µM]	-0.1	-0.2	7.3	.	-11.1
COc1ccccc1NC(=O)N[C@H]1CC[C@H](CC(=O)NCc2ccc(Cl)c(Cl)c2)O[C@H]1CO	.	-0.3	.	4.8	0.8	.
CC1=C(C(=O)OCC2CCCO2)C(c2coc3ccc(C)cc3c2=O)C2=C(CCCC2=O)N1 (centres undefined)	4.2	64.3*	-5.2	5.9	-8.9	26.6
COc1ccc(NC(=O)COC(=O)c2ccc(S(=O)(=O)N3CCCCCC3)cc2)c(OC)c1	0.3	0.1	-5.5	-1.8	-3.4	-5.9
C[C@H](CO)N1C[C@H](C)[C@H](CN(C)S(=O)(=O)c2cccs2)OCCCC[C@H](C)Oc2ccc(N(C)C)cc2C1=O	-0.4[16.7 µM]	.	-4.3	-8.6	.	-19.8
NC(=O)c1cccc(-c2ccnc3c2CC(C(=O)NCc2ccco2)O3)c1 (centres undefined)	-83.5	-0.1	42.9	8.5	5.9	18.9
Cc1ccc(OCC(=O)NNC(=O)C(C)Sc2ncnc3sc(C)c(C)c23)cc1 (centres undefined)	-18.6	.	.	7.8	-1.6	31.7
Cc1ccc(S(=O)(=O)NC2=NCCCCC2)cc1	-0.4	43.1*	-1.9	?	-2.1	-5.0
SMILES	HIV Env fusion	FGF22 binding	EWS-Fli inh	PGC1a acetyl inh	FN deposit inh	PAX8 reporter
C[C@H](CO)N1C[C@H](C)[C@H](CN(C)C)Oc2ccc(NS(=O)(=O)c3ccc(Cl)cc3)cc2C1=O	.	-0.2	16.9	7.9	.	-20.7
COC(=O)c1cc(OC)c(OC)cc1NC(=S)Nc1cc(Cl)ccc1OC	.	-0.2	3.4	.	6.1	77.9*
O=C(C[C@H]1C=C[C@@H](NC(=O)C2CCOCC2)[C@@H](CO)O1)NCC1CC1	10.8[16.7 µM]	0.6	-1.7	-10.4	.	-2.4
C[C@@H]1CN([C@@H](C)CO)C(=O)Cc2cc(NC(=O)Nc3ccc(F)cc3)ccc2O[C@H]1CN(C)Cc1ccc(Cl)c(Cl)c1	27.4[16.7 µM]	0.5	39.8	8.9	2.0	105.3*
O=C(C[C@H]1CC[C@@H]2[C@H](COC[C@H](O)CN2Cc2ccccc2F)O1)N1CCc2ccccc2C1	.	-0.1	3.8	-3.2	4.4	-7.3
C[C@H]1CCCCO[C@@H](CN(C)Cc2ccc(C(F)(F)F)cc2)[C@@H](C)CN([C@@H](C)CO)C(=O)c2cc(NC(=O)Nc3ccc(F)cc3)ccc2O1	87.2*[16.7 µM]	-0.1	18.6	-3.5	-0.1	104.9*
O=C(Nc1ccc2c(c1)OCCO2)c1cc(F)c(F)cc1Cl	-223.7	-0.1	-89.1	7.1	0.9	-149.6
O=C(C[C@H]1C[C@@H]2c3cc(NC(=O)c4ccc5c(c4)OCO5)ccc3O[C@@H]2[C@H](CO)O1)NCc1ccccn1	7.6[16.7 µM]	0.1	-3.7	4.9	.	-20.7
O=C(C[C@H]1CC[C@H]2[C@@H](COC[C@H](O)CN2CCC(F)(F)F)O1)NCc1ccc(Oc2ccccc2)cc1	56.4*[16.7 µM]	-0.2	13.7	-5.8	-9.9	24.0
COc1ccc2c3c(n(C)c2c1)[C@H](CO)N(C(=O)NC1CCCC1)CC31CCN(C(C)=O)CC1	.	-0.2	-7.3	0.0	.	.
CC(C)NC(=O)N(C)C[C@@H]1Oc2cc(-c3ccncc3)ccc2S(=O)(=O)N([C@H](C)CO)C[C@H]1C	-19.2[16.7 µM]	-0.3	-8.9	0.2	3.4	.
CCCN1C[C@@H](C)[C@@H](OC)CN(C)C(=O)c2ccc(NC(=O)C3CCOCC3)cc2OC[C@@H]1C	-2.4[16.7 µM]	.	-1.9	17.8	6.3	1.6
CC(=O)Nc1ccc(N2CCOCC2)c(Cl)c1	-12.9	0.0	7.4	.	3.3	-1.5
Cn1c(=O)c2c(ncn2Cc2ccc(Cl)cc2)n(C)c1=O	12.8	43.6*	11.3	2.2	-0.1	6.4
Cc1ccc(C(=O)NC(C#N)=C(Cl)Cl)cc1	-152.1	0.0	77.1*	.	23.8	42.8
O=C(Cc1cccc2ccccc12)Nc1ccc2c(c1)C(=O)NC2=O	19.6	44.3*	-1.1	15.6	-12.4	25.0
CC(NCC(O)COCCC12CC3CC(CC(C3)C1)C2)c1ccccc1 (centres undefined)	73.4*	0.2	49.3	.	24.2	?
CNC(=O)C1(C)Cc2c(-c3ccc4c(c3)OCO4)ccnc2O1 (centres undefined)	-10.1	0.0	-0.5	2.6	13.7	0.0
CCC(C)[C@@H](CN(N=O)[C@@H](Cc1ccccc1)CN(C)N=O)N(CCc1ccccc1)N=O (some centres undefined)	.	.	.	-10.8	.	.
Cc1ccc(C2=NN(S(=O)(=O)c3ccccc3)C(c3ccccc3O)C2)cc1 (centres undefined)	-1.4	43.6*	-16.4	.	7.3	2.3
COc1ccc(OC)c(NC(=O)COC(=O)c2ccc(S(=O)(=O)N3CCCCC3)cc2)c1	-300.5	44.7*	-1.7	-4.4	2.4	3.9
Cc1cc(Nc2ccccc2)cc(=O)n1C	-9.3	0.1	-6.4	59.3*	0.6	12.9

Screens from PubChem BioAssay.
